Measurements as given in ChEMBL document CHEMBL3244174, “Synthesis and biological activity of some new furan quaternary salts” (J Med Chem, 1977).

Key:
Candida albicans = assay: Antifungal activity against Candida albicans SKF 2270 assessed as growth inhibition by agar dilution method; type: functional
Cryptococcus neoformans = assay: Antifungal activity against Cryptococcus neoformans 103 assessed as growth inhibition by agar dilution method; type: functional
[1] = system: Trichophyton mentagrophytes; assay: Antifungal activity against Trichophyton mentagrophytes A-280 USPHS assessed as growth inhibition by agar dilution method; type: functional
Trichophyton rubrum = assay: Antifungal activity against Trichophyton rubrum 252 CSTM assessed as growth inhibition by agar dilution method; type: functional
Microsporum canis = assay: Antifungal activity against Microsporum canis VM-200 USPHS assessed as growth inhibition by agar dilution method; type: functional
Nannizzia gypsea = assay: Antifungal activity against Microsporum gypseum 153 CSTM assessed as growth inhibition by agar dilution method; type: functional
Histoplasma capsulatum = assay: Antifungal activity against Histoplasma capsulatum RNSH Hi-70 1/2 assessed as growth inhibition by agar dilution method; type: functional
Staphylococcus aureus = assay: Antibacterial activity against Staphylococcus aureus ATCC 6538 assessed as growth inhibition after 24 hrs by dilution tube method; type: functional; details: ATCC 6538, 24 h
In short: (§1)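 Broth tube dilution in Tryptone Soya Broth, duplicate tubes at each concentration. MIC (μg/ml) was the highest dilution preventing visible growth. Nitrofurantoin run under the same conditions.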

Enterococcus faecalis = assay: Antibacterial activity against Streptococcus faecalis ATCC 10541 assessed as growth inhibition after 24 hrs by dilution tube method; type: functional; details: ATCC 10541, 24 h; in short: as §1
Pseudomonas aeruginosa = assay: Antibacterial activity against Pseudomonas aeruginosa ATCC 10145 assessed as growth inhibition after 24 hrs by dilution tube method; type: functional; details: ATCC 10145, 24 h; in short: as §1
Klebsiella pneumoniae = assay: Antibacterial activity against Klebsiella pneumoniae ATCC 10031 assessed as growth inhibition after 24 hrs by dilution tube method; type: functional; details: ATCC 10031, 24 h; in short: as §1
Salmonella typhi = assay: Antibacterial activity against Salmonella typhi 115 assessed as growth inhibition after 24 hrs by dilution tube method; type: functional, Salmonella enterica subsp. enterica serovar Typhi; details: Salmonella enterica, 115, 24 h
In short: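 Dilution tube method in Tryptone Soya Broth; MIC (μg/ml) taken as highest dilution preventing visible growth; duplicates at every concentration; nitrofurantoin reference run under same conditions.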

[2] = system: Agrobacterium tumefaciens; assay: Antibacterial activity against Agrobacterium tumefaciens NRRL B-36 assessed as growth inhibition after 24 hrs by dilution tube method; type: functional; details: NRRL B-36, 24 h; in short: as §1
Escherichia coli = assay: Antibacterial activity against Escherichia coli 114 assessed as growth inhibition after 24 hrs by dilution tube method; type: functional; details: Escherichia coli, 114, 24 h; in short: as §1
[3] = system: Mycobacterium tuberculosis; assay: Antibacterial activity against Mycobacterium tuberculosis H37Rv assessed as growth inhibition by serial dilution method; type: functional
In short: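 M. tuberculosis H37Rv maintained on Lowenstein–Jensen medium; tested in Youman's medium by serial dilution.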

SMILES	MIC (Candida albicans) [µg/mL]	MIC (Cryptococcus neoformans) [µg/mL]	MIC [1] [µg/mL]	MIC (Trichophyton rubrum) [µg/mL]	MIC (Microsporum canis) [µg/mL]	MIC (Nannizzia gypsea) [µg/mL]	MIC (Histoplasma capsulatum) [µg/mL]	MIC (Staphylococcus aureus) [µg/mL]	MIC (Enterococcus faecalis) [µg/mL]	MIC (Pseudomonas aeruginosa) [µg/mL]	MIC (Klebsiella pneumoniae) [µg/mL]	MIC (Salmonella typhi) [µg/mL]	MIC [2] [µg/mL]	MIC (Escherichia coli) [µg/mL]	MIC [3] [µg/mL]
C[N+](C)(CCCOc1c(Br)cc(Br)cc1Br)Cc1ccc(Br)o1.[Br-]	> 200	50	> 200	> 200	> 200	> 200	> 200	10	25	4	7.5	100	50	> 200	10
C[N+](C)(CCCCCCCCCCCCOc1c(Br)cc(Br)cc1Br)Cc1ccc(Br)o1.[Br-]	> 200	200	> 200	> 200	200	> 200	> 200	200	200	50	200	> 200	> 200	> 200	100
C[N+](C)(CCCCCCCCCCCCCCOc1c(Br)cc(Br)cc1Br)Cc1ccc(Br)o1.Cc1ccc(S(=O)(=O)[O-])cc1	> 200	200	> 200	> 200	200	> 200	> 200	100	100	50	100	200	200	> 200	200
Cc1cc(OCCCCCCCCCCCC[N+](C)(C)Cc2ccc([N+](=O)[O-])o2)c(C(C)C)cc1Cl.Cc1ccc(S(=O)(=O)[O-])cc1	> 200	100	> 200	> 200	> 200	> 200	> 200	200	200	50	200	> 200	> 200	> 200	100
C[N+](C)(CCCCCCCCOc1c(Br)cc(Br)cc1Br)Cc1ccc(Br)o1.[Br-]	> 200	4	> 200	> 200	> 200	> 200	> 200	3	4	2	4	> 200	7.5	> 200	50
C[N+](C)(CCOc1ccc(Cl)cc1Cl)Cc1ccc(Br)o1.[Br-]	> 200	> 200	> 200	> 200	> 200	> 200	> 200	100	> 200	50	100	> 200	> 200	> 200	> 200
Cc1cc(OCCCCCCCC[N+](C)(C)Cc2ccc(Br)o2)c(C(C)C)cc1Cl.Cc1ccc(S(=O)(=O)[O-])cc1	> 200	50	200	200	100	200	> 200	100	100	25	100	> 200	100	> 200	25
Cc1cc(OCCCCCC[N+](C)(C)Cc2ccc(Br)o2)c(C(C)C)cc1Cl.Cc1ccc(S(=O)(=O)[O-])cc1	> 200	100	200	200	100	200	> 200	50	50	10	25	> 200	100	> 200	10
